The values below come from publication PMC4774891 (Pharmaceutical research, 2015).

The subject of data set [1] is A431 epidermoid carcinoma subcutaneous xenograft. Put plainly: Anticancer study in A431 subcutaneous xenograft model. To be noted: 50 mg/kg daily orally, 4 weeks; vehicle control 6663.01 ±1113.23. The class given is in vivo, Nu/nu mice.
The nature of the next data set: Chronic toxicity. The class given is in vivo. To be noted: 4 weeks daily oral.
For data set [2] the following is noted: free drug; cited from earlier work.
A short description of data set [3]: Oral pharmacokinetic study. It counts as in vivo, Sprague Dawley rats. To be noted: rat.
In another data set the test system is A431 tumors. In words: IHC analysis of A431 tumors. It counts as in vivo, Nu/nu mice. To be noted: untreated control 34.00±6.26.
Another data set deals with VEGF. In words: VEGF estimation by ELISA in serum and tumor lysates. The class given is in vivo, Nu/nu mice.
Data set [4] in a line: Caco-2 permeability study. To be noted: human, Caco-2, pH 5.8.
A further data set can be described thus: In vitro drug release. It counts as physicochemical. To be noted: PBS 1% Volpo pH 6.8, 37°C. The essentials:
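Equal drug amounts (free drug, spray-dried formulation, or physical mixture) suspended in 500 ml PBS with 1% Volpo, pH 6.8. USP type II paddle, 50 rpm, 37±0.5°C, followed over 48 h.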

The mark [5] stands for this setting: Sprague Dawley, plasma, po, 50 mg/kg.

As to lucifer yellow, the “average permeability (paracellular control)” value in the data set on Caco-2 cell monolayers is under 0.15 ×10⁻⁶ cm/s.
`COc1cc2ncnc(Nc3ccc(F)c(Cl)c3)c2cc1OCCCN1CCOCC1` [Gef free drug, Gefitinib]: in [1], the final tumor volume came out at 3534.49±896.16 mm^3. The body weight change result in the data set “Chronic toxicity” is reported as “no change in the body weights”. The aqueous solubility entry in data set [2] was “less than 1 mg/ml”. Further, in [3] (50 mg/kg orally), the CL was determined as 1.9 ± 0.0408 mL/day/kg, the Vss stood at 0.00045 ± 0.00022 L/kg and the “maximum plasma concentration (approximate molar)” value is “approximately 0.55 μM”. In [3] (setting [5]), the AUC(0-inf) (commonly the area under the concentration-time curve extrapolated to infinity) stood at 1340 ± 244 ng·h/mL; the Cmax (commonly the peak of the concentration-time curve) stood at 248 ± 89.5 ng/mL; the MRT (usually a mean duration of stay, worked out from the concentration-time curve) amounted to 8.85 ± 1.83 h; the time of peak concentration (Tmax) (as a rule, the time at which the peak concentration occurs) is 1.25 ± 0.25 h. In data set [3] (setting [5]), the half-life (commonly how long it takes for the measured level to halve) was 7.46 ± 1.75 h. Further, the “cleaved caspase 3 positive apoptotic cells/field” value in the data set with A431 tumors was 145.33±28.44 cells/field. Further, in the data set with VEGF (serum, control 572.90±38.51), the “VEGF level in serum” value is 336.40 ± 55.84 pg/mL. Further, in the data set with VEGF (tumor lysates, control 355.35± 49.93), the “VEGF level in tumor lysates” value is 175.65±25.76 pg/mg protein. Further, in data set [4], the Papp A→B (as a rule, how fast a substance crosses the layer from the apical side) at 120 min, 100 μM was determined as 0.34 ± 0.09 ×10⁻⁶ cm/s. For the same compound, in “In vitro drug release”, the “drug released after 48 h” value was 16%.
